Compound activity as filed in PubChem.
Hits are enriched below; roughly 1.8% of the tested compounds scored in any of these assays.
PERK inhibitor = blocks human PERK kinase. CHO PERK-DD fusion, SEAP luminescence translation reporter. Q9NZJ5. 0.17% of 220,000 active. inhibition, % at 5.6 µM;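 active means inhibition above the mean inhibition of all tested compounds plus 3 SD, set separately per screening campaign, cut at about 2.9% in these data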;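 further: PERK kinase domain activated by AP20187 dimerizer at 100 nM; 0% = DMSO with dimerizer and 100% = rapamycin at 8.4 µM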
Target sequence (Q9NZJ5 whole entry, looked up, the tested form may be a part): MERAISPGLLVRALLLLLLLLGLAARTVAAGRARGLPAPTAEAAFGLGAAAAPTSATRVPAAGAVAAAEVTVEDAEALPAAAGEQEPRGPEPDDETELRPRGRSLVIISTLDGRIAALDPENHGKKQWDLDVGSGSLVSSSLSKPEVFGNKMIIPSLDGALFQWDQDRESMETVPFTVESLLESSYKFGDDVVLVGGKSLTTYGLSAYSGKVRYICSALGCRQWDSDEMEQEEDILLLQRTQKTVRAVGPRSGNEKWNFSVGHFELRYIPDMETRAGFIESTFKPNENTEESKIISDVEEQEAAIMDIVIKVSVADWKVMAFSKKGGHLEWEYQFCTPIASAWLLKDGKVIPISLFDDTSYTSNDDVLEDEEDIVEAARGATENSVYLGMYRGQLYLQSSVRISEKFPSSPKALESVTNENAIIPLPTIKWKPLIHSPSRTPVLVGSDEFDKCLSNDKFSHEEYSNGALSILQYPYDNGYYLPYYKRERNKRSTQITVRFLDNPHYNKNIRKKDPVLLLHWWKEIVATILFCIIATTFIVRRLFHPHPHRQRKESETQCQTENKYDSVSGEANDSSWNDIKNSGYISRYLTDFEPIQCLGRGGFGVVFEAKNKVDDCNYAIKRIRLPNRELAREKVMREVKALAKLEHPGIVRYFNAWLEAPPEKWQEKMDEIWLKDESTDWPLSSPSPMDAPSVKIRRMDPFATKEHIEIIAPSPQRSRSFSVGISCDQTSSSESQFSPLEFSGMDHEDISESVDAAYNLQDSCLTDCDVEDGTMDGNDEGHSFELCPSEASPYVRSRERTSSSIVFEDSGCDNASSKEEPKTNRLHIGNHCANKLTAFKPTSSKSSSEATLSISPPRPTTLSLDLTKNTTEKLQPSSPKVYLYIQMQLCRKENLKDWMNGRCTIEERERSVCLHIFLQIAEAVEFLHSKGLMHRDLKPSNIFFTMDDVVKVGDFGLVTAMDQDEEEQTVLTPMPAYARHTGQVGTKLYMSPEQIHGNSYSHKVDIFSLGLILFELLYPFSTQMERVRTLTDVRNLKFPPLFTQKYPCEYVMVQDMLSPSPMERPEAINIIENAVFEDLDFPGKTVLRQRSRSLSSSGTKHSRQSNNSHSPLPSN
STAT1 blocker = inhibitors of IFN-gamma induced STAT1 signaling; NIH 3T3 STAT1-luciferase reporter, luminescence; inhibition, % at 5.5 µM; 0.35% of 200,000 active; AID 920;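 active means inhibition above a set limit, the mean inhibition across all tested compounds plus 3 SD, cut at about 34% in these data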;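 further: 0% = IFN-gamma with DMSO and 100% = IFN-gamma with 300 µM nifuroxazide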
STAT3 activator = increases IL-6 driven STAT3 reporter signal | U3A cells, IL-6 STAT3-luciferase reporter, luminescence; 100% = signal with IL-6 EC80 alone | activation (% of control), % at 5.6 µM | 0.91% of 190,000 active | AID 871;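 active means activation above the screen-wide mean of compound activation plus 3 SD, cut at about 130% in these data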;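 further: 0% = background luminescence of wells with medium and substrate only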
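Test system: human U3A cells carrying STAT3-luciferase construct; control set: IL-6-only wells as 100% reference; timing: compound pre-incubation 1 h before IL-6, then 6 h stimulation at 37 °C; also added: IL-6 stimulus at 33 ng/mL final; evaluation: % activation versus median of IL-6-stimulated wells; detection: reporter luminescence signal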
STAT3 blocker = reduces IL-6 driven STAT3 reporter signal. 0.89% of 190,000 active. U3A cells, IL-6 STAT3-luciferase reporter, luminescence; host cell line lacks STAT1. inhibition, % at 5.5 µM;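 active means inhibition above the mean inhibition across all screened compounds plus 3 SD, cut at about 44% in these data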;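 further: 0% = DMSO only wells and 100% = 100 µM nifuroxazide control wells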
Starred values were filed as active, the others as inactive.

`CCc1cc(C(c2ccc(F)cc2)N2CCOCC2)c(NC(=O)c2ccccc2)s1` (stereo not given) gave PERK inhibitor -1, STAT1 blocker 4, STAT3 activator 102 and STAT3 blocker 2.
Screening CC(Nc1cc(N2CCCC2)ccc1[N+](=O)[O-])c1ccccc1 (stereo not given) returned PERK inhibitor 2.9*, STAT1 blocker -4, STAT3 activator 108 and STAT3 blocker -9.
Cn1cc(/C=C2/SC(=O)N(c3ccccc3)C2=O)c2ccccc21 was read as PERK inhibitor 1, STAT1 blocker -36, STAT3 activator 172* and STAT3 blocker -84.
Screening O=C(/C=C/c1ccc(Cl)c(Cl)c1)NC1=NCCS1 returned PERK inhibitor 0, STAT1 blocker -37, STAT3 activator 101 and STAT3 blocker 4.
`COc1ccc(OCC(=O)Nc2ccc(N3CCN(C(=O)c4ccccc4C)CC3)cc2)cc1` gave PERK inhibitor 2, STAT1 blocker -8, STAT3 activator 109 and STAT3 blocker 1.
`CCOc1ccc(C2=Nn3c(nnc3-c3ccccc3OC)SC2)cc1` gave PERK inhibitor -1, STAT1 blocker -16, STAT3 activator 146* and STAT3 blocker -49.
For COc1ccccc1N/N=C/c1ccc2c(c1)OCO2 the results were PERK inhibitor -2, STAT1 blocker 51*, STAT3 activator 40 and STAT3 blocker 72*.
Screening COc1ccc2cc(-c3cc(C(=O)O)c4ccccc4n3)ccc2c1 returned PERK inhibitor 1, STAT1 blocker 73*, STAT3 activator 17 and STAT3 blocker 95*.
Screening CC(C)C(=O)NNc1ccccc1 returned PERK inhibitor 2, STAT1 blocker 10, STAT3 activator 114 and STAT3 blocker -15.
For Cc1c(C(=O)Nc2ccncc2)oc2ccccc12 the results were PERK inhibitor 0, STAT1 blocker -9, STAT3 activator 81 and STAT3 blocker 26.
`CCn1c2ccccc2c2cc(Nc3cc(C)nc4ncnn34)ccc21` gave PERK inhibitor 0, STAT1 blocker -2, STAT3 activator 136* and STAT3 blocker -43.
For Nc1nnc(CC(=O)Nc2ccccc2)s1 the results were PERK inhibitor 3.0*.
For Cc1ccc(NC(=O)c2ccccc2-c2ccc(C(F)(F)F)cc2)cc1S(=O)(=O)N1CCOCC1 the results were PERK inhibitor -1, STAT1 blocker -1, STAT3 activator 107 and STAT3 blocker -8.
Screening COc1cc(OC)cc(C(=O)NNC(=O)c2cc3c(s2)CCCC3)c1 returned PERK inhibitor 1, STAT1 blocker -8, STAT3 activator 102 and STAT3 blocker 3.
For COc1cc(/C=C(/C(=O)c2cccs2)c2nc3ccccc3[nH]2)ccc1O the results were PERK inhibitor 0, STAT1 blocker 5, STAT3 activator 136* and STAT3 blocker -41.
Screening COc1ccccc1NC(=O)NCc1ccc2c(c1)OCO2 returned PERK inhibitor 1, STAT1 blocker 3, STAT3 activator 102 and STAT3 blocker 2.
For CCCCn1c(CCC)nc([N+](=O)[O-])c1Sc1ccc(Cl)cn1 the results were PERK inhibitor 0, STAT1 blocker 34*, STAT3 activator 95 and STAT3 blocker 9.
Screening O=C(COC(=O)COc1ccccc1Cl)Nc1ccccc1OC(F)F returned PERK inhibitor 0, STAT1 blocker 6, STAT3 activator 115 and STAT3 blocker -18.
Screening Cc1ccc(C2=NNC(c3cccc(F)c3)S2)cc1 (stereo not given) returned PERK inhibitor 1, STAT1 blocker 48*, STAT3 activator 35 and STAT3 blocker 78*.
`CC(=O)c1c(C)[nH]c(C(=O)COc2ccc(C#N)cc2)c1C` gave PERK inhibitor 0, STAT1 blocker 10, STAT3 activator 90 and STAT3 blocker 16.
`Cn1c(CC2C(=O)Nc3ccc(Br)cc32)nc2ccccc2c1=O` (stereo not given) gave PERK inhibitor -2, STAT1 blocker 14, STAT3 activator 133* and STAT3 blocker -36.
Screening Cc1ccc(N(CC(=O)Nc2ccc3c(c2)OCCO3)S(C)(=O)=O)cc1 returned PERK inhibitor 1, STAT1 blocker -28, STAT3 activator 112 and STAT3 blocker -9.
`C=CCc1cccc2cc(C(=O)Nc3ccccc3C(=O)O)c(=O)oc12` gave PERK inhibitor 2, STAT1 blocker 72*, STAT3 activator 100 and STAT3 blocker 6.
For Cc1ccc2c(n1)sc1c(-c3ccccc3)c(C#N)c(N)nc12 the results were PERK inhibitor 1, STAT1 blocker 0, STAT3 activator 135* and STAT3 blocker -35.
Screening COc1ccccc1N1CCN(C(=O)Cn2nc3n(C)c4ccccc4n3c(=O)c2=O)CC1 returned PERK inhibitor 1, STAT1 blocker -4, STAT3 activator 104 and STAT3 blocker 1.
